The values that follow come from ChEMBL document CHEMBL1649322, “Oral treatment options for ambulatory patients with urinary tract infections caused by extended-spectrum-beta-lactamase-producing Escherichia coli” (2010).

The test system of assay [1] is Escherichia coli. Kind of assay: Antimicrobial activity against xtended-spectrum-beta-lactamase-producing Escherichia coli obtained from urinary tract infection patient by Etest. In kind it is functional. The note with it: Urine. The method in brief:
(§1)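 ESBL-producing E. coli isolates from urinary tract infections; ESBL expression confirmed by double-disk synergy test per 2007 CLSI guidelines. Verified isolates (n = 100) tested by Etest, alongside agar diffusion, for pivmecillinam, fosfomycin and ertapenem. Read-outs were MIC and susceptibility category (susceptible, reduced/intermediate, resistant), given as percent of isolates; mean MIC calculated for susceptible isolates.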

Assay [2] relates to Escherichia coli. Kind of assay: Antimicrobial activity against xtended-spectrum-beta-lactamase-producing Escherichia coli obtained from urinary tract infection patient assessed as percent susceptible isolates by Etest. The class given is functional, Urine. The method in brief:
as §1

≈ marks a conversion by molar mass, not a printed value.

As a reminder, the MIC is the least concentration at which growth counts as inhibited. A low value points to inhibition by little substance. `CC(C)(C)C(=O)OCOC(=O)[C@@H]1N2C(=O)[C@@H](/N=C/N3CCCCCC3)[C@H]2SC1(C)C` [AMDINOCILLIN PIVOXIL]: in assay [1], inhibition of growth (MIC) required 1.17 µg/mL (≈ 2.66 µM). For the same compound, in assay [2], the Activity is listed as 85%.

`O=C(O)c1cn(C2CC2)c2cc(N3CCNCC3)c(F)cc2c1=O` [CIPROFLOXACIN]: the Activity in assay [2] is recorded as 22%.

In assay [1], `C[C@@H](O)[C@H]1C(=O)N2C(C(=O)O)=C(S[C@@H]3CN[C@H](C(=O)Nc4cccc(C(=O)O)c4)C3)[C@H](C)[C@H]12` [ERTAPENEM] had an MIC of 0.07 µg/mL (≈ 0.147 µM). Also, in assay [2], the Activity is listed as 100%.

In turn, `C[C@@H]1O[C@@H]1P(=O)(O)O` [FOSFOMYCIN] came in with an MIC in assay [1] of 1.38 µg/mL (≈ 10 µM). The Activity in assay [2] is reported as 97%.

For `O=C1CN(/N=C/c2ccc([N+](=O)[O-])o2)C(=O)N1` [NITROFURANTOIN], the MIC in assay [1] was found to be 17 µg/mL (≈ 71.5 µM). Moreover, in assay [2], the Activity amounted to 94%.

Regarding GENTAMICIN, the Activity in assay [2] (Urine) stood at 78%.
